Assay results: ChEMBL document CHEMBL1240333, “Surveying polypeptide and protein domain conformation and association with FlAsH and ReAsH” (Nat Chem Biol, 2007)
“And” between values parts separate entries of the source, which are not always exact repeats. Equal values may be shown once. Blank lines part the entries; values can stand above or below the compound they belong to. The source made the active and inactive calls. The calls are words filed in the database; no cut-off is given here. Peptide text beside a SMILES is read from it.

Experiments:
[1] = Binding affinity to alpha helix of avian pancreatic polypeptide F24/Y31P mutant by circular dichroism spectroscopy
Method in brief: (§1)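 CD spectra recorded at 25 °C in 10 mM sodium phosphate pH 7.0 with no competing dithiols. Protein at 10 μM (aPP, Zip4) or 20 μM (GCN4, Jun); unmodified peptides and their FlAsH complexes. Three wavelength scans at 50 nm min-1 averaged, buffer-only background subtracted.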

[2] = Binding affinity to avian pancreatic polypeptide F24/Y31P mutant
Method in brief: (§2)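 Fluorescence titration: 25 nM FlAsH or ReAsH titrated with increasing synthetic peptide or protein domain in 100 mM Tris-HCl pH 7.8 with 3.5 mM TCEP, 1 mM EDT, 1 mM EDTA. Emission read at 530 ± 12.5 nm (FlAsH) or 630 ± 17.5 nm (ReAsH) after reaching equilibrium, tracked over time. Apparent Kd taken from intensity versus concentration. Points are means of ≥3 independent titrations ± s.d.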

[3] = Binding affinity to tryptophan Zip4 polypeptide W916A mutant containing bipartite tetracysteine motif; method in brief: as §2
[4] = Binding affinity to beta sheet of tryptophan Zip4 polypeptide W916A mutant by circular dichroism spectroscopy; method in brief: as §1
[5] = Binding affinity to beta sheet structure of tryptophan Zip4 polypeptide by circular dichroism spectroscopy; method in brief: as §1
[6] = Binding affinity to tryptophan Zip4 polypeptide containing bipartite tetracysteine motif at 100 nM
[7] = Binding affinity to tryptophan Zip4 polypeptide containing bipartite tetracysteine motif at 25 nM; method in brief: as §2
[8] = Binding affinity to tryptophan Zip4 polypeptide containing bipartite tetracysteine motif; method in brief: as §2
HeLa [9] = test: Binding affinity to eGFP-tagged avian pancreatic polypeptide expressed in human HeLa cells at 500 nM after 10 hrs by FRET assay; type: cell-based
HeLa [10] = test: Binding affinity to eGFP-tagged avian pancreatic polypeptide expressed in human HeLa cells at 100 uM after 30 mins by FRET assay; type: cell-based
[11] = Binding affinity to avian pancreatic polypeptide containing bipartite tetracysteine motif at 100 nM; conditions: filed as agonist
[12] = Binding affinity to avian pancreatic polypeptide containing bipartite tetracysteine motif; method in brief: as §2
HeLa [13] = test: Binding affinity to eGFP-tagged avian pancreatic polypeptide expressed in human HeLa cells by flow cytometry; type: cell-based
Method in brief: (§3)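 Live HeLa cells transiently expressing eGFP fusions (aPP C-terminal or GCN4 N-terminal to eGFP) or eGFP alone. Stained 30 min with 500 nM ReAsH-EDT2 plus 100 μM EDT in phenol red-free, serum-free DMEM with 2 mM L-glutamine. PBS wash, then 0.75 mM BAL 30 min. Cells trypsinized and run by flow cytometry: eGFP 488 nm laser, 530 ± 15 nm; ReAsH 568 nm laser, 610 ± 10 nm. Mean ReAsH intensity plotted per log unit of eGFP.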

[14] = Binding affinity to alpha helix of avian pancreatic polypeptide by circular dichroism spectroscopy; method in brief: as §1
[15] = Binding affinity to avian pancreatic polypeptide containing bipartite tetracysteine motif at 25 nM; method in brief: as §2
[16] = Binding affinity to alpha helix of avian pancreatic polypeptide F24P mutant by circular dichroism spectroscopy; method in brief: as §1
HeLa [17] = test: Binding affinity to eGFP-tagged avian pancreatic polypeptide F24P mutant expressed in human HeLa cells by flow cytometry; type: cell-based; method in brief: as §3
HeLa [18] = test: Binding affinity to eGFP-tagged avian pancreatic polypeptide F24P mutant expressed in human HeLa cells at 100 uM after 30 mins by FRET assay; type: cell-based
HeLa [19] = test: Binding affinity to eGFP-tagged avian pancreatic polypeptide F24P mutant expressed in human HeLa cells at 500 nM after 10 hrs by FRET assay; type: cell-based
[20] = Binding affinity to avian pancreatic polypeptide F24P mutant; method in brief: as §2
[21] = Binding affinity to c-Jun L20P mutant at 25 degC by circular dichroism spectroscopy
[22] = Binding affinity to c-Jun homodimer L20P mutant containing bipartite tetracysteine motif; method in brief: as §2

Kapp [3]: 38 µM and 13 µM
Activity [4]: inactive
SMILES: CSCC[C@H](NC(=O)[C@H](CS)NC(=O)[C@H](CS)NC(=O)[C@@H](NC(=O)[C@H](Cc1c[nH]c2ccccc12)NC(=O)[C@@H](NC(=O)[C@H](C)NC(=O)[C@@H](NC(=O)[C@H](CCCCN)NC(=O)[C@@H](NC(=O)[C@H](C)NC(=O)[C@H](CC(=O)O)NC(=O)[C@H](CC(=O)O)NC(=O)[C@H](C)NC(=O)[C@@H](NC(=O)[C@H](Cc1c[nH]c2ccccc12)NC(=O)[C@H](CCC(=O)O)NC(=O)[C@H](CS)NC(=O)[C@H](CS)NC(=O)[C@H](CC(N)=O)NC(=O)[C@H](CC(C)C)NC(=O)[C@H](Cc1ccccc1)NC(C)=O)[C@@H](C)O)[C@@H](C)O)[C@@H](C)O)[C@@H](C)O)[C@@H](C)O)C(=O)N[C@@H](CCC(=O)O)C(=O)N1CCC[C@H]1C(N)=O (Ac-FLNCCEWTADDATKTATWTCCMEP-NH2)

Activity [11]: Agonist
Kapp [12]: 5.8 µM and 3.4 µM
Activity [14]: inactive
Activity [15]: Active
SMILES: CC[C@H](C)[C@H](NC(=O)[C@H](CC(C)C)NC(=O)[C@H](CC(=O)O)NC(=O)[C@H](CCC(=O)O)NC(=O)[C@@H](NC(=O)[C@@H]1CCCN1C(=O)[C@H](C)NC(=O)[C@H](CC(=O)O)NC(=O)[C@H](CC(=O)O)NC(=O)CNC(=O)[C@@H]1CCCN1C(=O)[C@H](Cc1ccc(O)cc1)NC(=O)[C@@H](NC(=O)[C@@H]1CCCN1C(=O)[C@H](CCC(N)=O)NC(=O)[C@H](CO)NC(=O)[C@@H]1CCCN1C(=O)[C@H](CS)NC(=O)[C@H](CS)NC(=O)[C@H](CC(N)=O)NC(=O)[C@H](CC(C)C)NC(=O)[C@H](Cc1ccccc1)NC(C)=O)[C@H](C)O)C(C)C)C(=O)N[C@@H](CCCNC(=N)N)C(=O)N[C@@H](Cc1ccccc1)C(=O)N[C@@H](Cc1ccc(O)cc1)C(=O)N[C@@H](CC(=O)O)C(=O)N[C@@H](CC(N)=O)C(=O)N[C@@H](CC(C)C)C(=O)N[C@@H](CCC(N)=O)C(=O)N[C@@H](CCC(N)=O)C(=O)N[C@@H](Cc1ccc(O)cc1)C(=O)N[C@@H](CC(C)C)C(=O)N[C@@H](CC(N)=O)C(=O)N[C@H](C(=O)N[C@@H](CS)C(=O)N[C@@H](CS)C(=O)N[C@@H](CCSC)C(=O)N[C@@H](CCC(=O)O)C(=O)N1CCC[C@H]1C(N)=O)C(C)C
Activity (HeLa [9]): Active
Activity (HeLa [10]): Active
Activity (HeLa [13]): Active

Continued, compound first:

SMILES: CC[C@H](C)[C@H](NC(=O)[C@H](CC(C)C)NC(=O)[C@H](CC(=O)O)NC(=O)[C@H](CCC(=O)O)NC(=O)[C@@H](NC(=O)[C@@H]1CCCN1C(=O)[C@H](C)NC(=O)[C@H](CC(=O)O)NC(=O)[C@H](CC(=O)O)NC(=O)CNC(=O)[C@@H]1CCCN1C(=O)[C@H](Cc1ccc(O)cc1)NC(=O)[C@@H](NC(=O)[C@@H]1CCCN1C(=O)[C@H](CCC(N)=O)NC(=O)[C@H](CO)NC(=O)[C@@H]1CCCN1C(=O)[C@H](CS)NC(=O)[C@H](CS)NC(=O)[C@H](CC(N)=O)NC(=O)[C@H](CC(C)C)NC(=O)[C@H](Cc1ccccc1)NC(C)=O)[C@H](C)O)C(C)C)C(=O)N[C@@H](CCCNC(=N)N)C(=O)N1CCC[C@H]1C(=O)N[C@@H](Cc1ccc(O)cc1)C(=O)N[C@@H](CC(=O)O)C(=O)N[C@@H](CC(N)=O)C(=O)N[C@@H](CC(C)C)C(=O)N[C@@H](CCC(N)=O)C(=O)N[C@@H](CCC(N)=O)C(=O)N1CCC[C@H]1C(=O)N[C@@H](CC(C)C)C(=O)N[C@@H](CC(N)=O)C(=O)N[C@H](C(=O)N[C@@H](CS)C(=O)N[C@@H](CS)C(=O)N[C@@H](CCSC)C(=O)N[C@@H](CCC(=O)O)C(=O)N1CCC[C@H]1C(N)=O)C(C)C
Activity [1]: inactive
Kapp [2]: 65 µM and 72 µM

SMILES: CSCC[C@H](NC(=O)[C@H](CS)NC(=O)[C@H](CS)NC(=O)[C@@H](NC(=O)[C@H](Cc1c[nH]c2ccccc12)NC(=O)[C@@H](NC(=O)[C@H](Cc1c[nH]c2ccccc12)NC(=O)[C@@H](NC(=O)[C@H](CCCCN)NC(=O)[C@@H](NC(=O)[C@H](C)NC(=O)[C@H](CC(=O)O)NC(=O)[C@H](CC(=O)O)NC(=O)[C@H](Cc1c[nH]c2ccccc12)NC(=O)[C@@H](NC(=O)[C@H](Cc1c[nH]c2ccccc12)NC(=O)[C@H](CCC(=O)O)NC(=O)[C@H](CS)NC(=O)[C@H](CS)NC(=O)[C@H](CC(N)=O)NC(=O)[C@H](CC(C)C)NC(=O)[C@H](Cc1ccccc1)NC(C)=O)[C@@H](C)O)[C@@H](C)O)[C@@H](C)O)[C@@H](C)O)[C@@H](C)O)C(=O)N[C@@H](CCC(=O)O)C(=O)N1CCC[C@H]1C(N)=O (Ac-FLNCCEWTWDDATKTWTWTCCMEP-NH2)
Activity [5]: inactive
Activity [6]: Active
Activity [7]: Active
Kapp [8]: 0.62 µM and 0.38 µM

SMILES: CC[C@H](C)[C@H](NC(=O)[C@H](CC(C)C)NC(=O)[C@H](CC(=O)O)NC(=O)[C@H](CCC(=O)O)NC(=O)[C@@H](NC(=O)[C@@H]1CCCN1C(=O)[C@H](C)NC(=O)[C@H](CC(=O)O)NC(=O)[C@H](CC(=O)O)NC(=O)CNC(=O)[C@@H]1CCCN1C(=O)[C@H](Cc1ccc(O)cc1)NC(=O)[C@@H](NC(=O)[C@@H]1CCCN1C(=O)[C@H](CCC(N)=O)NC(=O)[C@H](CO)NC(=O)[C@@H]1CCCN1C(=O)[C@H](CS)NC(=O)[C@H](CS)NC(=O)[C@H](CC(N)=O)NC(=O)[C@H](CC(C)C)NC(=O)[C@H](Cc1ccccc1)NC(C)=O)[C@H](C)O)C(C)C)C(=O)N[C@@H](CCCNC(=N)N)C(=O)N1CCC[C@H]1C(=O)N[C@@H](Cc1ccc(O)cc1)C(=O)N[C@@H](CC(=O)O)C(=O)N[C@@H](CC(N)=O)C(=O)N[C@@H](CC(C)C)C(=O)N[C@@H](CCC(N)=O)C(=O)N[C@@H](CCC(N)=O)C(=O)N[C@@H](Cc1ccc(O)cc1)C(=O)N[C@@H](CC(C)C)C(=O)N[C@@H](CC(N)=O)C(=O)N[C@H](C(=O)N[C@@H](CS)C(=O)N[C@@H](CS)C(=O)N[C@@H](CCSC)C(=O)N[C@@H](CCC(=O)O)C(=O)N1CCC[C@H]1C(N)=O)C(C)C
Activity [16]: inactive
Activity (HeLa [17]): Active
Activity (HeLa [18]): Active
Activity (HeLa [19]): inactive
Kapp [20]: 27 µM and 22 µM

SMILES: CC[C@H](C)[C@H](NC(=O)[C@H](CCCNC(=N)N)NC(=O)[C@H](Cc1c[nH]c2ccccc12)NC(C)=O)C(=O)N[C@@H](C)C(=O)N[C@@H](CCCNC(=N)N)C(=O)N[C@@H](CC(C)C)C(=O)N[C@@H](CCC(=O)O)C(=O)N[C@@H](CCC(=O)O)C(=O)N[C@@H](CCCCN)C(=O)N[C@H](C(=O)N[C@@H](CCCCN)C(=O)N[C@H](C(=O)N[C@@H](CC(C)C)C(=O)N[C@@H](CCCCN)C(=O)N[C@@H](C)C(=O)N[C@@H](CCC(N)=O)C(=O)N[C@@H](CC(N)=O)C(=O)N[C@@H](CO)C(=O)N[C@@H](CCC(=O)O)C(=O)N1CCC[C@H]1C(=O)N[C@@H](C)C(=O)N[C@@H](CO)C(=O)N[C@H](C(=O)N[C@@H](C)C(=O)N[C@@H](CC(N)=O)C(=O)N[C@@H](CCSC)C(=O)N[C@@H](CC(C)C)C(=O)N[C@@H](CCCNC(=N)N)C(=O)N[C@@H](CCC(=O)O)C(=O)N[C@@H](CCC(N)=O)C(=O)N[C@H](C(=O)N[C@@H](C)C(=O)N[C@@H](CCC(N)=O)C(=O)N[C@@H](CC(C)C)C(=O)N[C@@H](CCCCN)C(=O)N[C@@H](CCC(N)=O)C(=O)N[C@@H](CCCCN)C(=O)N[C@H](C(=O)N[C@@H](CS)C(=O)N[C@@H](CS)C(N)=O)C(C)C)C(C)C)[C@@H](C)O)[C@@H](C)O)C(C)C (Ac-WRIARLEEKVKTLKAQNSEPASTANMLREQVAQLKQKVCC-NH2)
Activity [21]: inactive
Kapp [22]: > 111 µM
